Test [1] concerns Staphylococcus aureus. The test can be described thus: Inhibition of Staphylococcus aureus DNA gyrase assessed as reduction in pNO1 supercoiling at 0.5 ug/mL by fluorescent dye-based assay. The method in brief: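 Supercoiling plate assay run per the kit instructions. S. aureus gyrase was incubated with compound and plasmid pNO1. Negatively supercoiled plasmid was captured by a triplex-forming oligonucleotide, stained with a fluorescent dye and read by fluorescence (excitation 485 nm). Percent inhibition was reported.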

A further test deals with Enterococcus faecium. The test can be described thus: Antibacterial activity against vancomycin-resistant Enterococcus faecium NCTC 12204 after 20 hrs by broth microdilution method. In kind it is functional. As to conditions: NCTC 12204, 20 h. The method in brief:
(§1)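 Broth microdilution in Tryptic Soy Broth; growth read as OD600 after 20 h. MIC taken as the lowest drug concentration giving OD600 below 0.1. Run in triplicate.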

For test [2], the system named is Staphylococcus aureus. The test can be described thus: Bactericidal activity against methicillin-resistant Staphylococcus aureus EMRSA-15 assessed as time required to kill bacteria by >6 log10CFU/ml at 4 times MIC by Miles Misra dilution method. It is filed as functional. The method, boiled down: (§2)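 Flasks of TSB inoculated at ~10^6 cfu/mL, compound added at 4 × MIC, shaken at 200 rpm and 37 °C. Samples taken at 1, 2, 4, 6 and 24 h and plated by Miles Misra dilution for CFU/mL. Bactericidal means a loss of >3 log CFU/mL. Three independent repeats, error bars SD.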

Test [3] deals with Staphylococcus aureus. Briefly: Bactericidal activity against methicillin-resistant Staphylococcus aureus EMRSA-15 assessed as time required to kill bacteria by 3 log10CFU/ml at 4 times MIC by Miles Misra dilution method. It is filed as functional. The method, boiled down: as §2
Test [4] has as its system Enterococcus faecalis. Briefly: Antibacterial activity against vancomycin-resistant Enterococcus faecalis NCTC 12201 after 20 hrs by broth microdilution method. In kind it is functional. The note with it: NCTC 12201, 20 h. The method in brief: as §1
Test [5] deals with Staphylococcus aureus. The test can be described thus: Antibacterial activity against methicillin-sensitive Staphylococcus aureus ATCC 9144 after 20 hrs by broth microdilution method. It is filed as functional. As to conditions: ATCC 9144, 20 h. The method in brief:
(§3)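 Broth microdilution in Tryptic Soy Broth, done in triplicate. Growth was read as OD600 after 20 h. MIC is the lowest drug concentration giving OD600 below 0.1.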

For test [6], the system named is Staphylococcus aureus. Briefly: Antibacterial activity against methicillin-resistant Staphylococcus aureus EMRSA-15 after 20 hrs by broth microdilution method. In kind it is functional. As to conditions: EMRSA-15, 20 h. The method in brief: as §1
Test [7] deals with Enterococcus faecalis. The test can be described thus: Bactericidal activity against vancomycin-resistant Enterococcus faecalis NCTC 12201 assessed as time required to kill bacteria by <3 log10CFU/ml at 4 times MIC by Miles Misra dilution method. It is filed as functional. The method, boiled down:
as §2

The subject of test [8] is Staphylococcus aureus. The test can be described thus: Antibacterial activity against methicillin-resistant Staphylococcus aureus MRSA252 after 20 hrs by broth microdilution method. As to conditions: MRSA252, 20 h. It is filed as functional. The method in brief:
as §1

For test [9], the system named is Enterococcus faecalis. The test can be described thus: Antibacterial activity against vancomycin-sensitive Enterococcus faecalis NCTC 775 after 20 hrs by broth microdilution method. It is filed as functional. The note with it: NCTC 775, 20 h. The method in brief:
as §3

Results on 1 compound are retold here after ChEMBL document CHEMBL4011643, “Triaryl Benzimidazoles as a New Class of Antibacterial Agents against Resistant Pathogenic Microorganisms” (J Med Chem, 2017).

Take `C[C@H]1COc2c(N3CCN(C)CC3)c(F)cc3c(=O)c(C(=O)O)cn1c23.C[C@H]1COc2c(N3CCN(C)CC3)c(F)cc3c(=O)c(C(=O)O)cn1c23.O` [LEVOFLOXACIN]: the inhibition in the test with Staphylococcus aureus [1] was found to be 57.9%. Moreover, the MIC against Enterococcus faecium was found to be 0.5 µg/mL; in the test on Enterococcus faecalis [4], 1 µg/mL; in the test with Staphylococcus aureus [5] it was 0.12 µg/mL; with Staphylococcus aureus [6], 8 µg/mL; in the test on Staphylococcus aureus [8], 8 µg/mL; against Enterococcus faecalis [9] it was 1 µg/mL. Besides, the Time worked out at 24 h in the test on Staphylococcus aureus [2], 6 h in the test with Staphylococcus aureus [3] and 24 h in the test on Enterococcus faecalis [7].
